Measured values from ChEMBL document CHEMBL3352236, “Discovery and molecular modeling of novel 1-indolyl acetate--5-nitroimidazole targeting tubulin polymerization as antiproliferative agents” (Eur J Med Chem, 2014).
pIC50: −log10 of the molar value.

Tests used:
A549 = test: Antiproliferative activity against human A549 cells after 24 to 48 hrs by CKK8 assay; assay type: functional, cell-based
Procedure, shortened: (§1)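 CCK-8 assay. 1–5 × 10³ cells per well grown at 37 °C for 12 h, then exposed to rising compound concentrations in 10% FBS for 24 or 48 h. CCK-8 dye added and incubated 1–2 h at 37 °C, […]. Percent inhibition or IC50 taken relative to DMSO-treated control wells.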

HeLa = test: Antiproliferative activity against human HeLa cells after 24 to 48 hrs by CKK8 assay; assay type: functional, cell-based; procedure, shortened: as §1
[1] = Cytotoxicity against human macrophages assessed as reduction in cell viability after 24 hrs by MTT assay; assay type: cell-based, Macrophage
Procedure, shortened: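 Human macrophages at 5*10⁵ cells per well treated with a range of compound concentrations for 24 h at 37 °C, 5% CO₂. MTT (4 mg/mL) added and left 4 h, then centrifugation at 1200 rcf for 5 min and formazan dissolved in DMSO. Absorbance read at 570 nm. Triplicate wells, assay run three times, mean CC50 (50% viability loss) ± SD reported.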

U-251 = test: Antiproliferative activity against human U251 cells after 24 to 48 hrs by CKK8 assay; assay type: functional, cell-based; procedure, shortened: as §1
Tubulin = Tubulin (Bos taurus, UniProt Q6B856+Q862L2+Q862F3); test: Inhibition of bovine brain tubulin preincubated for 20 mins by turbidimetry

Row | SMILES | pIC50 (A549) | pIC50 (HeLa) | pIC50 (U-251) | IC50 (Tubulin) | CC50 at 24 h [1]
1 | O=C(OCCn1c([N+](=O)[O-])cnc1/C=C\c1ccccc1Br)c1c[nH]c2ccccc12 | 5.29 | 5.39 | 5.51 | 112.2 µM | 145 µM
2 | O=C(OCCn1c([N+](=O)[O-])cnc1/C=C\c1ccc(Br)cc1)c1c[nH]c2ccccc12 | 5.26 | 5.32 | 5.41 | 123.3 µM | 98 µM
3 | O=C(OCCn1c([N+](=O)[O-])cnc1/C=C\c1ccccc1[N+](=O)[O-])c1c[nH]c2ccccc12 | 5.67 | 5.91 | 5.95 | 6.3 µM | 109 µM
4 | O=C(OCCn1c([N+](=O)[O-])cnc1/C=C\c1ccc([N+](=O)[O-])cc1)c1c[nH]c2ccccc12 | 5.70 | 5.75 | 5.69 | 6.9 µM | 200 µM
5 | Cc1ccccc1/C=C\c1ncc([N+](=O)[O-])n1CCOC(=O)c1c[nH]c2ccccc12 | 5.40 | 5.35 | 5.55 | 67.2 µM | 202 µM
6 | Cc1ccc(/C=C\c2ncc([N+](=O)[O-])n2CCOC(=O)c2c[nH]c3ccccc23)cc1 | 5.41 | 5.64 | 5.51 | 45.2 µM | 123 µM
7 | COc1ccccc1/C=C\c1ncc([N+](=O)[O-])n1CCOC(=O)c1c[nH]c2ccccc12 | 5.51 | 5.49 | 5.39 | 21.4 µM | 77 µM
8 | COc1ccc(/C=C\c2ncc([N+](=O)[O-])n2CCOC(=O)c2c[nH]c3ccccc23)cc1 | 5.40 | 5.41 | 5.51 | 50.3 µM | 106 µM
9 | O=C(OCCn1c([N+](=O)[O-])cnc1/C=C\c1cccc2ccccc12)c1c[nH]c2ccccc12 | 5.15 | 4.99 | 4.89 | 186.5 µM | 158 µM
10 | COc1ccc(/C=C\c2cc(OC)c(OC)c(OC)c2)cc1O [COMBRETASTATIN A4] | 5.55 | 5.84 | 6.27 | – | –

Second part, led by results:

Row | pIC50 (A549) | pIC50 (HeLa) | pIC50 (U-251) | IC50 (Tubulin) | SMILES | CC50 at 24 h [1]
11 | 5.35 | 5.42 | 5.49 | 98.8 µM | O=C(OCCn1c([N+](=O)[O-])cnc1/C=C/c1ccc(Cl)cc1)c1c[nH]c2ccccc12 | 104 µM
12 | 5.37 | 5.51 | 5.53 | 71.2 µM | O=C(OCCn1c([N+](=O)[O-])cnc1/C=C/c1ccccc1Cl)c1c[nH]c2ccccc12 | 132 µM
13 | 5.30 | 5.38 | 5.39 | 103 µM | O=C(OCCn1c([N+](=O)[O-])cnc1/C=C/c1cccc(Cl)c1)c1c[nH]c2ccccc12 | 156 µM
14 | 5.22 | 5.32 | 5.41 | 162 µM | O=C(OCCn1c([N+](=O)[O-])cnc1/C=C\c1cccc(Br)c1)c1c[nH]c2ccccc12 | 164 µM
15 | 5.54 | 5.70 | 5.55 | 19.5 µM | O=C(OCCn1c([N+](=O)[O-])cnc1/C=C\c1cccc([N+](=O)[O-])c1)c1c[nH]c2ccccc12 | 123 µM
16 | 5.36 | 5.42 | 5.52 | 75.3 µM | Cc1cccc(/C=C\c2ncc([N+](=O)[O-])n2CCOC(=O)c2c[nH]c3ccccc23)c1 | 154 µM
17 | 5.39 | 5.40 | 5.56 | 67.7 µM | COc1cccc(/C=C\c2ncc([N+](=O)[O-])n2CCOC(=O)c2c[nH]c3ccccc23)c1 | 89 µM
18 | 5.70 | 5.98 | 6.06 | 2.4 µM | O=C(OCCn1c([N+](=O)[O-])cnc1/C=C\c1ccc(Cl)cc1Cl)c1c[nH]c2ccccc12 | 287 µM
19 | 5.07 | 4.87 | 4.77 | 204.1 µM | O=C(OCCn1c([N+](=O)[O-])cnc1/C=C\c1ccccc1)c1c[nH]c2ccccc12 | 105 µM
